Experimental data reported in ChEMBL document CHEMBL1129296, “Cardioselective antiischemic ATP-sensitive potassium channel openers. 4. Structure-activity studies on benzopyranylcyanoguanidines: replacement of the benzopyran portion” (J Med Chem, 1996).

Tests used:
Assay type in all cases: functional
[1] = species on record: Rattus norvegicus; test: Antiischemic potency was determined at 10 uM for increase in time to contracture by 25% in globally ischemic rat hearts.
[2] = species on record: Rattus norvegicus; test: Vasorelaxant potency was determined for inhibition of methoxamine contracted rat aorta.
In short: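 Vasorelaxation was measured in rat aorta precontracted with methoxamine. IC50 is the concentration giving relaxation of the contraction.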

[3] = Ratio between Antiischemic potency to Vasorelaxant potency
In short: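 Cardioselectivity was taken as the ratio of two values. The first is the EC25 for a 25% increase in time to contracture, in globally ischemic isolated perfused rat hearts. The second is the IC50 for relaxation of methoxamine-contracted rat aorta.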

[4] = species on record: Rattus norvegicus; test: Antiischemic potency was determined for increase in time to contracture by 25% in globally ischemic rat hearts.
In short: (§1)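 Isolated rat hearts were perfused, then subjected to total global ischemia. Contracture onset was taken as the time for end diastolic pressure to rise 5 mmHg above baseline. EC25 is the concentration that raises time to contracture by 25%.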

[5] = species on record: Rattus norvegicus; test: Antiischemic potency for increase in time to contracture by 25% in globally ischemic rat hearts.; in short: as §1

Row | SMILES | Increase in time to contracture [1] [%] | IC50 [2] [µM] | Ratio [3] | EC25 [4] [µM] | Inhibition [5] [%]
1 | CC(C)(C)c1ccc(C#N)cc1NC(=O)Nc1cncnc1 | 2 | 12.4 | – | – | –
2 | CC(C)(C)c1ccc(C#N)cc1/N=C(/NC#N)Nc1cccnc1 | 16 | 1.2 | – | – | –
3 | CC(C)(C)c1ccc(C#N)cc1NC(=O)Nc1cccnc1 | 25 | 25.7 | 1.2 | 29.7 | –
4 | CC(C)(C)c1ccc(C#N)cc1NC(=O)Nc1cnccn1 | – | 15.3 | 0.77 | 11.9 | –
5 | CC(C)(C)c1ccc(C#N)cc1NC(=O)Nc1ccncc1 | 14 | 7.8 | – | – | –
6 | CC(C)(C)c1ccc(C#N)cc1NC(=O)Nc1ccc(Cl)nc1 | – | 1.6 | 12 | 19.2 | –
7 | CC1(C)CN(C(=O)Nc2cccnc2)c2cc(C#N)ccc21 | – | 1.5 | 18.8 | 28.3 | –
8 | N#Cc1ccc(Oc2ccccc2)c(NC(=O)Nc2cccnc2)c1 | – | 1 | – | 2 | –
9 | CC1(C)Oc2ccc(C#N)cc2[C@@H](/N=C(\NC#N)Nc2ccccc2)[C@@H]1O | – | 1.4 | 7.9 | 11 | –
10 | CC1(C)CCN(C(=O)Nc2ccccc2)c2cc(C#N)ccc21 | – | 6.7 | 3.9 | 26 | –
11 | N#Cc1ccc(-c2ccccc2)c(NC(=O)Nc2cccnc2)c1 | – | 22.8 | – | 12 | –
12 | CC(C)(C)c1ccc(C#N)cc1NC(=O)Nc1ccccn1 | 25 | 25.7 | – | – | –
13 | CC(C)(C)c1ccc(C#N)cc1NC(=O)Nc1ccccc1 | – | 1.7 | 19.9 | 33.8 | –
14 | CC1(C)CC(NC(=O)Nc2ccccc2)c2cc(C#N)ccc21 (centres undefined) | – | 1.3 | 7.2 | 9.4 | –
15 | Cc1ccc(S(=O)(=O)Nc2ccc(C#N)cc2NC(=O)Nc2cccnc2)cc1 | – | > 100 | – | – | 0
